Test results reported in ChEMBL document CHEMBL2040756, “Discovery and optimization of 2,4-diaminoquinazoline derivatives as a new class of potent dengue virus inhibitors” (J Med Chem, 2012).
Activity calls are given as the source filed them. The rule behind the calls is not given here.

Assays:
[1] = Cytotoxicity against hamster BHK cells; type: cell-based, Mesocricetus auratus
dengue virus type 2 [2] = assay: Antiviral activity against Dengue virus 2 infected in BHK-D2RepT replicon systems assessed as inhibition of viral replication after 24 hrs by luciferase reporter gene assay; type: functional, organism-based
Summary of the method: (§1)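 BHK-D2RepT replicon cells, kept in MEM with 10% FBS and 200 μg/mL G418, were preseeded 24 h without G418. Compounds were diluted from DMSO stock into MEM, with final DMSO <0.2% (v/v), and incubated 24 h. Medium was then replaced and firefly luciferase read. Inhibition was expressed as a percentage of the no-compound luciferase signal.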

[3] = Selectivity index, ratio of CC50 for hamster BHK cells to EC50 for Dengue virus 2; type: toxicity, cell-based; details: read-out: Ratio CC50/EC50
[4] = Half life in rat at 10 mg/kg, iv administered as single dose; type: ADME, organism-based; set-up: dose 10 mg/kg, route intravenous; details: in vivo
Summary of the method: (§2)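 Rats received a single dose of 20 mg/kg orally or 10 mg/kg intravenously. Plasma concentration–time profiles gave AUC0→∞, MRT, t1/2, Tmax, Cmax, clearance, terminal volume of distribution and oral bioavailability.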

[5] = Plasma clearance in rat at 10 mg/kg, iv administered as single dose; type: ADME, organism-based; set-up: dose 10 mg/kg, route intravenous; summary of the method: as §2
[6] = molecular target: Voltage-gated inwardly rectifying potassium channel KCNH2 (Homo sapiens, UniProt Q12809); assay: Inhibition of human ERG expressed in HEK293 cells by patch clamp assay; type: cell-based
Sequence of Voltage-gated inwardly rectifying potassium channel KCNH2 (Q12809 whole entry): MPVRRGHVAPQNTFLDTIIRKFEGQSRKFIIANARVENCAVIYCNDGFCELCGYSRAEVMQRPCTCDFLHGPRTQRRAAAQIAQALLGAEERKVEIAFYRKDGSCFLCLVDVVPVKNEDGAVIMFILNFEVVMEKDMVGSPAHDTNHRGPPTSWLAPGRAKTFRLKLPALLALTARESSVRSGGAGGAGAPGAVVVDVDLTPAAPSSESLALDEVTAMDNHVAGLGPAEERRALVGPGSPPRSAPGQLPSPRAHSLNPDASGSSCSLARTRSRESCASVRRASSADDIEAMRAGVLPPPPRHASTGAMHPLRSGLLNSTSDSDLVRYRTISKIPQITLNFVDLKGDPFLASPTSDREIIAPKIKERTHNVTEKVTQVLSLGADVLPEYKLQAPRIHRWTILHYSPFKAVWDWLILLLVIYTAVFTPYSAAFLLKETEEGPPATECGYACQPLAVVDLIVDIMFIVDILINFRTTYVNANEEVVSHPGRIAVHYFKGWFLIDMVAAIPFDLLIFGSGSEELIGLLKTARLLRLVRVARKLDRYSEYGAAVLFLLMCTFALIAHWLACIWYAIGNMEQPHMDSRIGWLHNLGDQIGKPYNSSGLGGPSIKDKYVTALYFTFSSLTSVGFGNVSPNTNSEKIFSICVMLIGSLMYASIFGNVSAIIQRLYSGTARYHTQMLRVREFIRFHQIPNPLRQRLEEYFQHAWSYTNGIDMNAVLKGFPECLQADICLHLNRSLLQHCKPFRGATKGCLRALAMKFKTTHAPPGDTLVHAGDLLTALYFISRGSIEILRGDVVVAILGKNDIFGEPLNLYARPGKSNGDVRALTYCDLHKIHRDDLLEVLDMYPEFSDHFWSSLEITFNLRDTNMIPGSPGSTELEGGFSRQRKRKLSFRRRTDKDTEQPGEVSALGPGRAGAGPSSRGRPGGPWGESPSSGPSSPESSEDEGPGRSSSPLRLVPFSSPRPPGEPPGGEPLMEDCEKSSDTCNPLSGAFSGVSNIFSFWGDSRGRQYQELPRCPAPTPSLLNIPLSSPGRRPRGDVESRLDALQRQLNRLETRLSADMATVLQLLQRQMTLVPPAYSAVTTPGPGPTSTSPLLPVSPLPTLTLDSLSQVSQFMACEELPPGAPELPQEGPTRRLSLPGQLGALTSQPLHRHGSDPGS
Summary of the method: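 hERG (IKr) potassium channel currents in HEK-293 cells were recorded by patch clamp.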

[7] = AUC (0 to infinity) in rat at 10 mg/kg, iv administered as single dose; type: ADME, organism-based; set-up: time infinity, dose 10 mg/kg, route intravenous; details: plasma
Summary of the method: (§3)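 Rats received one dose, either oral at 20 mg/kg or intravenous at 10 mg/kg. Plasma concentration of the compound was followed over time after dosing. AUC was taken as the area under the plasma concentration–time curve from time zero to infinity.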

[8] = Mean residence time in rat at 20 mg/kg, po administered as single dose; type: ADME, organism-based; set-up: dose 20 mg/kg, route oral; details: in vivo; summary of the method: as §2
[9] = Apparent volume of distribution in rat at 10 mg/kg, iv administered as single dose; type: ADME, organism-based; set-up: dose 10 mg/kg, route intravenous; details: in vivo, read-out: Vz; summary of the method: as §2
dengue virus type 2 [10] = assay: Antiviral activity against Dengue virus 2 infected in BHK-D2RepT replicon systems assessed as inhibition of viral multiplication after 24 hrs by luciferase reporter gene assay; type: functional, organism-based; summary of the method: as §1
[11] = Mean residence time in rat at 10 mg/kg, iv administered as single dose; type: ADME, organism-based; set-up: dose 10 mg/kg, route intravenous; details: in vivo; summary of the method: as §2
dengue virus type 2 [12] = assay: Antiviral activity against Dengue virus 2 NGC infected in forest mosquito C6/36 cells assessed as inhibition of virus-induced cytopathic effect after 48 hrs by optical microscopy; type: functional, organism-based
Summary of the method: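 DENV-2 NGC strain was grown in C6/36 cells and titered. C6/36 cells were preseeded overnight and then infected at MOI 0.01, allowing several rounds of replication that produce syncytia.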

[13] = Oral bioavailability in rat at 20 mg/kg administered as single dose; type: ADME, organism-based; details: in vivo; summary of the method: as §2
[14] = Half life in rat at 20 mg/kg, po administered as single dose; type: ADME, organism-based; set-up: dose 20 mg/kg, route oral; details: in vivo; summary of the method: as §2
[15] = Tmax in rat at 20 mg/kg, po administered as single dose; type: ADME, organism-based; set-up: dose 20 mg/kg, route oral; details: in vivo; summary of the method: as §2
dengue virus type 2 [16] = assay: Antiviral activity against Dengue virus 2 infected in BHK-D2RepT replicon systems assessed as […] after 24 hrs by luciferase reporter gene assay; type: functional, organism-based
Summary of the method: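 BHK-D2RepT DENV-2 replicon cells carrying a luciferase reporter are kept in MEM with 10% FBS and 200 μg/mL G418, then preseeded 24 h without G418. Compound from DMSO stock is diluted in MEM (final DMSO <0.2% v/v) and incubated 24 h. Medium is replaced and firefly luciferase read. Inhibition is expressed as percent of no-compound luciferase signal.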

[17] = Cmax in rat at 20 mg/kg, po administered as single dose measured 2 hrs post dose; type: ADME, organism-based; set-up: dose 20 mg/kg, route oral; details: in vivo; summary of the method: as §2
dengue virus type 2 [18] = assay: Antiviral activity against Dengue virus 2
[19] = AUC (0 to infinity) in rat at 20 mg/kg, po administered as single dose; type: ADME, organism-based; set-up: time infinity, dose 20 mg/kg, route oral; details: plasma; summary of the method: as §3
dengue virus type 2 [20] = assay: Antiviral activity against Dengue virus 2 infected in BHK-D2RepT replicon systems assessed as inhibition of viral expression after 24 hrs by luciferase reporter gene assay; type: functional, organism-based; summary of the method: as §1

Compound	CC50 [1] [nM]	EC50 (dengue virus type 2 [2]) [nM]	selectivity ratio [3]	further results
Nc1nc(N)c2cc(Oc3ccccc3)ccc2n1	> 10000	> 10000	–	–
Nc1nc(N)c2c(OC3CCCCC3)cccc2n1	> 10000	130	> 76.9	–
Nc1nc(N)c2c(N3CCCC3)cccc2n1	1200	150	8	–
Nc1nc(N)c2c(Oc3ccccc3)cccc2n1	> 10000	29	> 300	–
COc1ccc2nc(N)nc(N)c2c1	> 10000	> 10000	–	–
Nc1nc(N)c2c(OCC(F)(F)F)cccc2n1	> 10000	7.9	> 1000	–
CN(C)c1cccc2nc(N)nc(N)c12	> 10000	3300	> 3	–
CCCCCCCCOc1cccc2nc(N)nc(N)c12	730	180	4.1	–
Nc1nc(N)c2c(F)cccc2n1	> 10000	> 10000	–	–
CCCCOc1cccc2nc(N)nc(N)c12	> 10000	36	> 200	–
Nc1nc(N)c2cccc(Oc3ccccc3)c2n1	550	60	9.2	–
Nc1nc(N)c2c(OCc3ccccc3)cccc2n1	> 10000	39	> 200	–
CC(C)(C)COc1cccc2nc(N)nc(N)c12	650	80	8.1	–
CC(C)(C)S(=O)(=O)c1cccc2nc(N)nc(N)c12	> 10000	> 10000	–	–
COc1cccc2c(N)nc(N)nc12	> 10000	5400	> 1.9	–
CC(C)(C)Oc1cccc2nc(N)nc(N)c12	> 10000	2.8	> 1000	half-life [4]: 1.3 h; clearance [5]: 6.56 mL/min/kg; IC50 [6]: 20200 nM; AUC(0-inf) [7]: 1560 ng·h/mL; MRT [8]: 7.2 h; Vd [9]: 11.7 L/kg; Activity (dengue virus type 2 [10]): Active; MRT [11]: 1.8 h; Activity (dengue virus type 2 [12]): Active; bioavailability [13]: 69%; half-life [14]: 5 h; Tmax [15]: 2 h; EC50 (dengue virus type 2 [16]): < 50 nM; Cmax [17]: 249 ng/mL; Activity (dengue virus type 2 [18]): Active; AUC(0-inf) [19]: 2220 ng·h/mL; Activity (dengue virus type 2 [20]): Active
CC(C)(C)Sc1cccc2nc(N)nc(N)c12	5300	900	5.9	–
Nc1nc(N)c2c(OC3CCCC3)cccc2n1	> 10000	7.4	> 1000	–
COc1cccc2nc(N)nc(N)c12	> 10000	150	> 66.7	–
COc1ccc2c(N)nc(N)nc2c1	> 10000	> 10000	–	–
Nc1nc(N)c2ccccc2n1	> 10000	> 10000	–	–
Nc1nc(N)c2ccc(Oc3ccccc3)cc2n1	> 10000	> 10000	–	–
CCOc1cccc2nc(N)nc(N)c12	> 10000	37	> 200	–
CC(C)(C)Nc1cccc2nc(N)nc(N)c12	2500	9.2	> 200	–
